Assay results from different studies.
Protocols differ between the studies behind these lines.
Target: SRSF protein kinase 3 (SRPK3, Homo sapiens, UniProt Q9UPE1)

| SMILES | test | setting | measurement | value |
| --- | --- | --- | --- | --- |
| COc1cc(Cl)c(C(=O)N[C@@H](CN[C@H]2CC[C@@H](N)CC2)Cc2ccc(C#N)cc2)cc1-c1ccc(CN[C@H](C)c2ccc(C)cc2)o1 | enzyme activity, inhibitor | 1 µM | remaining activity | 96% |
| COc1cc(-c2cn(C3CCc4c(F)cccc4N(CC(F)(F)F)C3=O)nn2)ccc1-n1cnc(C)c1 (centres unmarked) | cell-free assay, competition with immobilised ligand | 1 µM | remaining binding | 100% |
| CCN(CC)CCNC(=O)c1c(C)[nH]c(/C=C2\C(=O)Nc3ccc(F)cc32)c1C | enzyme activity, inhibitor | 10 µM | inhibition | 15% |
| CC/C(=N\NC(=O)NCc1cccc(O)c1)c1ccc(O)c(C)c1O | enzyme activity, inhibitor | 0.1 µM | inhibition | -2.9% |
| Cn1c2c(c3ccc(Cl)c(Cl)c31)C(C#N)C(C)(C)NC2=O (centres unmarked) | thermal stability, DSF | 10 µM | ΔTm | 1.5 °C |
| Cc1cc(NC(=O)c2cccc3cc(-c4cccc5[nH]nc(N)c45)ccc23)ccc1F | enzyme activity, inhibitor | 0.1 µM | activity vs control | 113% |
| CS(=O)(=O)NCC[C@H](NC(=O)c1cncc2c1cnn2-c1ccc(F)cc1)c1ccnc(S(C)(=O)=O)c1 | cell-free assay, competition with immobilised ligand | 1 µM | remaining binding | 100% |
| Cc1ccc(Nc2nccc(N(C)c3ccc4c(C)n(C)nc4c3)n2)cc1S(N)(=O)=O | enzyme activity, inhibitor | 0.3 µM | inhibition | -13% |
| Cc1cc(NC(=O)c2cccc(S(F)(F)(F)(F)F)c2)cc(-n2ccn3nc(-c4cccnc4)cc23)c1 | cell-free assay, competition with immobilised ligand | 1 µM | remaining binding | 100% |
| CCN(CC)c1ccc(C2=NNC(=O)CC2C)cc1[N+](=O)[O-] (centres unmarked) | enzyme activity, inhibitor | 10 µM | remaining activity | 111% |
| CCCOc1ccc(OC)c(F)c1C(=O)c1ccc(C(=O)N[C@@H]2CNC[C@H]2NC(=O)c2ccc3[nH]ncc3c2)cc1 | enzyme activity, inhibitor | 10 µM | remaining activity | 77% |
| CC(C)(C)c1nc(-c2cccc(NS(=O)(=O)c3c(F)cccc3F)c2F)c(-c2ccnc(N)n2)s1 | enzyme activity, inhibitor, radiometric | 1 µM | remaining activity | 105% |
| CCC(=O)N[C@@H]1CC[C@H](C(=O)N(C)c2ccc(-c3nc4ccccc4o3)cc2)C1 | cell-free assay, competition with immobilised ligand | 1 µM | remaining binding | 100% |
| Cn1c2c(Cl)c(Cl)ccc2c2cc(N)[nH]c(=O)c21 | thermal stability, DSF | 10 µM | ΔTm | 0.3 °C |
| COc1cc2ncnc(Nc3ccc(Oc4ccccc4)cc3C)c2cc1OC | enzyme activity, inhibitor | 1 µM | inhibition | 2% |
| CNC(=O)c1cc(Oc2ccc(NC(=O)Nc3ccc(Cl)c(C(F)(F)F)c3)cc2)ccn1 | enzyme activity, inhibitor | 0.3 µM | inhibition | -7% |
| O=c1nc(-c2ccccn2)sc2ccccc12 | binding, competition with immobilised ligand | 1 µM | remaining binding | 100% |
| Cn1c2c(c3ccc(Cl)c(Cl)c31)C(C#N)C1(CCNCC1)NC2=O (racemic) | thermal stability, DSF | 10 µM | ΔTm | 1.9 °C |
| Cc1cnc(NC2CCOCC2)nc1-n1cnc(C(=O)NC(CN)c2cc(F)cc(Cl)c2)c1 (centres unmarked) | enzyme activity, inhibitor, radiometric | 1 µM | remaining activity | 114% |
| Cc1cc(-n2nc(Cc3cc(F)cc(C(F)(F)F)c3)nc2C)ccc1C(N)=O | cell-free assay, competition with immobilised ligand | 1 µM | remaining binding | 100% |
